Experiments:
[1] = test system: T. cruzi extracts (TCH) translating capped and polyadenylated Renilla luciferase reporter mRNA; type: biochemical, Trypanosoma cruzi; details: for % Inhibition: initial screen, 40 μM, Renilla luciferase signal relative to DMSO; for concentration above which translation was fully inhibited: Fig. 3C
[2] = test system: supplemented TCH extract translating capped and polyadenylated Renilla mRNA; experiment: Miniaturized low-volume; type: biochemical, Trypanosoma cruzi; details: 8 μL; for % Inhibition (40 µM): Table S3, 40 µM; for inhibition of translation in T. cruzi extract (in words): 40 μM, 2 h, Fig. 3B
[3] = test system: protein synthesis in T. cruzi epimastigotes (WT, DM28c strain); experiment: Puromycylation assay in living epimastigotes; type: cell-based, Trypanosoma cruzi; details: 40 μM, 1 h pre-incubation, then puromycin 10 μg/mL 15 min
Outline: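 Dm28c epimastigotes at 1 × 10⁷/mL in LIT-10% FBS, preincubated 1 h at 28°C with test compound (40 μM, from DMSO), with DMSO and 5 μM cycloheximide controls. Puromycin at 10 μg/mL, 15 min, 28°C; cells RIPA-lysed. 20 μg protein run on 10% SDS-PAGE and blotted with anti-puromycin mAb (1:100, overnight, 4°C), then IRDye680 secondary; anti-aldolase loading control. 150–20 kDa signal quantified relative to DMSO; 2–4 independent experiments.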

[4] = test system: rabbit reticulocytes (Retic Lysate IVT kit) translating Renilla mRNA; experiment: In vitro translation by rabbit reticulocyte lysate; type: biochemical; details: 10 µM, 1 hour, Fig. S5
Outline: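 Commercial rabbit reticulocyte lysate run per kit instructions, 0.6 μg per reaction of the capped, polyadenylated Renilla luciferase mRNA used in the parasite-extract assays.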

[5] = test system: T. cruzi epimastigotes (DM28c); experiment: Epimastigote proliferation, SYBR Green assay; type: cell-based, Trypanosoma cruzi; details: for EC50: Trypanosoma cruzi, 72 h, read-out: EC50 epimastigote proliferation; for concentration for maximal inhibition / full block of epimastigote growth: growth curves; for effect on epimastigote growth (in words): Fig. S2, 1% DMSO
[6] = test system: T. cruzi amastigotes (Sylvio X10/1 clone) in U2OS cells; experiment: Intracellular amastigote proliferation in infected U2OS cells; type: cell-based, Trypanosoma cruzi; details: for EC50: Trypanosoma cruzi, U2OS, 48 h, read-out: EC50 intracellular amastigotes; for selectivity index: from EC50 and CC50 averages, U2OS cells
Outline: (§1)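 U2OS cells, grown in DMEM with 10% FBS at 37°C and 5% CO2, seeded at 500 cells/well in 384-well plates and infected after 24 h with 5000 Sylvio X10/1 trypomastigotes. Treated 24 h later with test compound (100 μM to 0.7 nM, 0.5% DMSO) for 48 h, with benznidazole and DMSO controls. Cells fixed in 4% paraformaldehyde, stained with DAPI and DRAQ5, imaged by high-content analysis. Amastigote-to-cell ratio normalised to untreated (100%) and non-infected (0%) wells. EC50 and CC50 from three-parameter nonlinear fit; selectivity index from mean EC50 and CC50.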

[7] = Host cell cytotoxicity in infected U2OS cells; type: cell-based; details: human
Outline: as §1

[8] = test system: T. cruzi amastigotes (DM28c parasite strain) in Vero cells; experiment: Amastigote proliferation and cytotoxicity in Vero cells; type: cell-based, Trypanosoma cruzi; details: DM28c trypomastigotes, Fig. S6
Plasmodium falciparum = details: ref Plouffe et al., 2008; cited from earlier work
[9] = test system: T. cruzi parasite extract translating Renilla mRNA; experiment: Miniaturized 5 μL T. cruzi in vitro translation assay; type: biochemical, Trypanosoma cruzi; details: 5 μl format, 40 μM, Fig. 5D
Outline: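 Extract from DM28c-derived epimastigotes, lysed by nitrogen cavitation; the 30,000 × g supernatant was supplemented with translation buffer containing ATP, GTP, creatine phosphate/kinase, amino acids and spermidine. Reaction of 5 μL: 2 μL lysate, 1 μL test compound (40 μM), 2 μL SP6-transcribed capped, polyadenylated spliced-leader–Renilla luciferase mRNA (22 ng). Luminescence read after adding Renilla luciferase reagent.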

PAK4 = details: mammalian cells; ref Pereira-Veiga et al., 2025; cited from earlier work

CC1CCC(C(C)C)C(OC(=O)Cn2c(-c3ccc(Br)cc3)[n+](C)c3ccccc32)C1.[Cl-] (stereo not drawn) [Compound 3]
% Inhibition [1]: ~20%

Cl.Fc1cccc(Nc2nc(NCC3CCCO3)c3ccccc3n2)c1 (stereo not drawn) [Compound 39A]
% Inhibition (40 µM) [2]: over 50%

Cl.Oc1ccc(Nc2nc(NCC3CCCO3)c3ccccc3n2)cc1 (stereo not drawn) [Compound 39B]
% Inhibition (40 µM) [2]: over 50%

c1ccc2c(NCC3CCCO3)nc(Nc3ccncc3)nc2c1 (stereo not drawn) [Compound 39C]
% Inhibition (40 µM) [2]: around 50%

Cl.Fc1ccc(Nc2nc(NCC3CCCO3)c3ccccc3n2)cc1 (stereo not drawn) [Compound 39D]
puromycin incorporation into elongating protein chains (in words) [3]: inhibited puromycin incorporation

CN(C)c1nc(NCC2CCCO2)c2ccccc2n1.Cl (stereo not drawn) [Compound 39F]
% Inhibition (40 µM) [2]: around 50%

COc1ccccc1Nc1nc(NCC2CCCO2)c2ccccc2n1 (stereo not drawn) [Compound 39G]
% Inhibition (40 µM) [2]: over 50%
inhibition of protein synthesis by reticulocyte lysate (in words) [4]: did not inhibit
puromycin incorporation into elongating protein chains (in words) [3]: inhibited puromycin incorporation
EC50 [5]: 2.8 ± 0.2 µM
concentration for maximal inhibition / full block of epimastigote growth [5]: ~15 µM
EC50 [6]: 0.08 ± 0.07 µM
selectivity index [6]: ~415
CC50 at 48 h [7]: 33 ± 20 µM
EC50 and CC50 values compared with the U2OS/Sylvio experiment (in words) [8]: slightly high values
Plasmodium falciparum inhibition (in words) (Plasmodium falciparum): P. falciparum inhibitors

Fc1ccccc1Nc1nc(NCC2CCCO2)c2ccccc2n1 (stereo not drawn) [Compound 39H]
% Inhibition (40 µM) ([2]; 40 µM): over 50%
puromycin incorporation into elongating protein chains (in words) [3]: inhibited puromycin incorporation
EC50 [5]: 4.8 ± 2 µM
concentration for maximal inhibition / full block of epimastigote growth [5]: > 50 µM
EC50 [6]: 0.4 ± 0.2 µM
selectivity index [6]: ~200
CC50 at 48 h [7]: 84 ± 40 µM
EC50 and CC50 values compared with the U2OS/Sylvio experiment (in words) [8]: Comparable values
Plasmodium falciparum inhibition (in words) (Plasmodium falciparum): P. falciparum inhibitors

Cl.OCCNc1nc(NCC2CCCO2)c2ccccc2n1 (stereo not drawn) [Compound 39I]
% Inhibition (40 µM) [2]: over 50%

Cl.Clc1cccc(Nc2nc(N3CCOCC3)c3ccccc3n2)c1 [Compound 39K]
% Inhibition (40 µM) [2]: over 50%

Cl.OCCNc1nc(Nc2ccccc2)nc2ccccc12 [Compound 39L]
% Inhibition (40 µM) ([2]; 40 µM): around 50%

Cl.c1ccc(CNc2nc(NCC3CCCO3)c3ccccc3n2)nc1 (stereo not drawn) [Compound 39M]
% Inhibition (40 µM) [2]: less than 40%

COc1cccc(Nc2nc(NCC3CCCO3)c3ccccc3n2)c1.Cl (stereo not drawn) [Compound 39]
% Inhibition [1]: ~20%
inhibition of in vitro translation (in words) [9]: clear inhibition
puromycin incorporation into elongating protein chains (in words) [3]: inhibited puromycin incorporation
PAK4 inhibition (in words) (PAK4): inhibit PAK4

Cc1ccc2c(c1)sc(-c1ccc(N(C)C)cc1)[n+]2C.[I-] [Compound 43]
puromycin incorporation into elongating protein chains (in words) [3]: inhibited puromycin incorporation

c1ccc(Nc2nc(NCC3CCCO3)c3ccccc3n2)cc1 (stereo not drawn) [Compound 97]
Plasmodium falciparum inhibition (in words) (Plasmodium falciparum): inhibit Plasmodium falciparum

C[C@@H]1[C@H](O)[C@@H](C)/C=C/C=C/C=C/C=C/C=C/C=C/C=C/[C@H](O[C@@H]2O[C@H](C)[C@@H](O)[C@H](N)[C@@H]2O)C[C@@H]2O[C@](O)(C[C@@H](O)C[C@@H](O)[C@H](O)CC[C@@H](O)C[C@@H](O)CC(=O)O[C@H]1C)C[C@H](O)[C@H]2C(=O)O [Compound 108, Amphotericin B]
% Inhibition [1]: ~100%

NC[C@@H]1O[C@H](O[C@H]2[C@@H](O)[C@H](O[C@@H]3[C@@H](O)[C@H](N)C[C@H](N)[C@H]3O[C@H]3O[C@H](CO)[C@@H](O)[C@H](O)[C@H]3N)O[C@@H]2CO)[C@H](N)[C@@H](O)[C@@H]1O [Paromomycin, reference compound]
inhibition of translation in T. cruzi extract (in words) [2]: did not inhibit translation
inhibition of translation in T. cruzi extract (in words) ([2]; listed as paromomycin): had no effect
effect on epimastigote growth (in words) [5]: did not affect parasite growth
effect on epimastigote growth (in words) ([5]; listed as paromomycin): did not impact T. cruzi proliferation

C[C@@H]1C[C@@H]([C@H](O)CC2CC(=O)NC(=O)C2)C(=O)[C@@H](C)C1 [cycloheximide]
concentration above which translation was fully inhibited [1]: above 0.5 μM

CN[C@@H]1C[C@H](N)[C@@H](O)[C@H](O[C@H]2O[C@H](CO)[C@H](O)[C@@H]3O[C@@]4(O[C@@H]23)O[C@H]([C@H](N)CO)[C@H](O)[C@H](O)[C@H]4O)[C@H]1O [hygromycin]
concentration above which translation was fully inhibited [1]: above 50 nM

From article PMC13499490 (International Journal for Parasitology: Drugs and Drug …, 2026)
